Reference: ChEMBL document CHEMBL1152483, “To determine the cytotoxicity of chlorambucil and one of its nitro-derivatives, conjugated to prasterone and pregnenolone, towards eight human cancer cell-lines” (Eur J Med Chem, 2009)
Calls of active or inactive are those of the source. No cut-off for these calls is given here.

Columns and labels:
[1] = Cytotoxicity against human OVCA3 cells after 5 days by MTT assay; format: functional, cell-based; conditions: OVCA3, 120 h
In short: (§1)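 Cells are grown in RPMI with 2 mM L-glutamine and 10% FBS and seeded at 400–1000 per well. They get doubling dilutions of drug, each dose in triplicate, for five days at 37 °C, 5% CO2, humidified. MTT at 3 mg/ml is added for 3 h, and formazan is dissolved in DMSO and read at 540 nm minus 620 nm. % growth inhibition is taken against control wells and IC50 calculated.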

Daoy [2] = assay: Cytotoxicity against human DaOY cells after 5 days by MTT assay; format: functional, cell-based; conditions: 120 h; in short: as §1
WiDr [3] = assay: Cytotoxicity against human WiDr cells after 5 days by MTT assay; format: functional, cell-based; conditions: 120 h; in short: as §1
MCF7 [4] = assay: Cytotoxicity against human MCF7 cells expressing estrogen and progesterone receptor after 5 days by MTT assay; format: functional, cell-based; conditions: MCF7, 120 h; in short: as §1
A-375 [5] = assay: Cytotoxicity against human A375 cells after 5 days by MTT assay; format: functional, cell-based; conditions: A-375, 120 h; in short: as §1
[6] = Chemical stability assessed as rate of hydrolysis after 2 hrs by HPLC analysis in presence of pig liver esterase; format: physicochemical; conditions: read-out: Activity
In short: (§2)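 Porcine liver esterase is preincubated about 15 min at 37 °C in phosphate buffer pH 7.4, then ester is added. Aliquots are taken at set times, quenched with an equal volume of acetonitrile, vortexed and spun 10 min at 11,600 g. Samples are run on RP-HPLC (C18, 2% acetic acid/acetonitrile pH 5.2, 1.2 ml/min, 254 nm). The zero reaction is ester in buffer alone for 15 min.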

[7] = Partition coefficient, log P after 1 hr by UV spectroscopy; format: physicochemical; conditions: octanol/water
In short: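 Compound is shaken in n-octanol/water for 1 h at 20 °C, then spun 10 min at 3600 g and the phases separated. Original and shaken solutions are diluted to 0.8 mg% and compared by UV spectroscopy at 200–400 nm. Log P is calculated by the Leo method.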

[8] = Alkylating activity in 0.2 M acetate buffer of pH 5.6 at 0.1 to 1 mM after 4 hrs by spectrophotometry relative to chlorambucil; format: physicochemical; conditions: pH 5.6, 4 h, 1000 µM
In short: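 Each compound at 0.1–1.0 mM in 50% (v/v) acetone/ethanol is added to 0.2 M acetate buffer pH 5.6 with 5% (w/v) p-nitrobenzyl pyridine in acetone and incubated 4 h at 37 °C. Colour is then developed with 25% (v/v) 3-amino-1-propanol in tert-butanol and absorbance read at 560 nm.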

[9] = Chemical stability assessed as rate of hydrolysis after 24 hrs by HPLC analysis in presence of pig liver esterase; format: physicochemical; conditions: read-out: Activity; in short: as §2
[10] = Metabolic stability in human plasma assessed as rate of hydrolysis after 24 hrs; format: ADME, cell-free; conditions: read-out: Activity
In short: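 Ester stock is made in absolute ethanol and added to freshly prepared human plasma with PBS, then incubated at 37 °C. Samples are mixed with an equal volume of mobile phase, spun 20 min at 11,600 g, and the supernatant is diluted in mobile phase for RP-HPLC.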

MDA-MB-468 [11] = assay: Cytotoxicity against human MDA-MB-468 cells […] after 5 days by MTT assay; format: functional, cell-based; conditions: MDA-MB-468, 120 h; in short: as §1
MDA-MB-468 [12] = assay: Ratio of IC50 for […] human MDA-MB-468 cells transfected with NAD(P)H: quinone oxidoreductase NQO1 to IC50 for human MDA-MB-468 cells […]; format: functional
NCI-H460 [13] = assay: Cytotoxicity against human H460 cells after 5 days by MTT assay; format: functional, cell-based; conditions: NCI-H460, 120 h; in short: as §1
MDA-MB-468 [14] = assay: Cytotoxicity against human MDA-MB-468 cells transfected with NAD(P)H: quinone oxidoreductase NQO1 after 5 days by MTT assay; format: functional, cell-based; conditions: MDA-MB-468, 120 h; in short: as §1
WiDr [15] = assay: Cytotoxicity against human WiDr cells at < 100 uM after 5 days by MTT assay; format: functional, cell-based; in short: as §1
MDA-MB-468 [16] = assay: Cytotoxicity against human MDA-MB-468 cells […] at < 100 uM after 5 days by MTT assay; format: functional, cell-based; in short: as §1
A-375 [17] = assay: Cytotoxicity against human A375 cells at < 100 uM after 5 days by MTT assay; format: functional, cell-based; in short: as §1
MDA-MB-468 [18] = assay: Cytotoxicity against human MDA-MB-468 cells transfected with NAD(P)H: quinone oxidoreductase NQO1 at < 100 uM after 5 days by MTT assay; format: functional, cell-based; in short: as §1
OVCA3 = assay: Cytotoxicity against human OVCA3 cells at < 100 uM after 5 days by MTT assay; format: functional, cell-based; in short: as §1
Daoy [19] = assay: Cytotoxicity against human DaOY cells at < 100 uM after 5 days by MTT assay; format: functional, cell-based; in short: as §1
NCI-H460 [20] = assay: Cytotoxicity against human H460 cells at < 100 uM after 5 days by MTT assay; format: functional, cell-based; in short: as §1
MCF7 [21] = assay: Cytotoxicity against human MCF7 cells expressing estrogen and progesterone receptor at < 100 uM after 5 days by MTT assay; format: functional, cell-based; in short: as §1
[22] = Chemical stability in phosphate buffer saline at pH 7.4 assessed as compound degradation by HPLC analysis; format: physicochemical; conditions: read-out: Activity
In short: (§3)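 Esters are stored in phosphate buffered saline at 37 °C. Stability is followed over forty-five days by RP-HPLC (C18, acetic acid/acetonitrile pH 5.2, 1.2 ml/min, UV 254 nm), supported by infrared spectroscopy.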

[23] = Metabolic stability in rat blood assessed as half life; format: ADME, tissue-based
[24] = Metabolic stability in rat liver assessed as half life; format: ADME, tissue-based
[25] = Chemical stability in phosphate buffer saline assessed as half life by HPLC analysis; format: physicochemical; in short: as §3

SMILES	IC50 [1] [µM]	IC50 (Daoy [2]) [µM]	IC50 (WiDr [3]) [µM]	IC50 (MCF7 [4]) [µM]	IC50 (A-375 [5]) [µM]	metabolised at 2 h [6] [%]	logP at 1 h [7]	Activity [8] [%]	metabolised at 24 h [9] [%]	metabolised at 24 h [10] [%]	IC50 (MDA-MB-468 [11]) [µM]	Ratio IC50 (MDA-MB-468 [12])	IC50 (NCI-H460 [13]) [µM]	IC50 (MDA-MB-468 [14]) [µM]	other results
C[C@]12CC[C@H](OC(=O)CCCc3ccc(N(CCCl)CCCl)cc3)CC1=CC[C@@H]1[C@@H]2CC[C@]2(C)C(=O)CC[C@@H]12	82.5	19.6	> 100	72.5	61.4	24	> 8	70	83	51	5.48	1.5	11.8	11.8	–
CC(=O)[C@H]1CC[C@H]2[C@@H]3CC=C4C[C@@H](O)CC[C@]4(C)[C@H]3CC[C@]12C	–	–	–	–	–	–	–	–	–	–	–	–	–	–	Activity (WiDr [15]): inactive; Activity (MDA-MB-468 [16]): inactive; Activity (A-375 [17]): inactive; Activity (MDA-MB-468 [18]): inactive; Activity (OVCA3): inactive; Activity (Daoy [19]): inactive; Activity (NCI-H460 [20]): inactive; Activity (MCF7 [21]): inactive
C[C@]12CC[C@H](OC(=O)CCCc3ccc(N(CCCl)CCCl)c([N+](=O)[O-])c3)CC1=CC[C@@H]1[C@@H]2CC[C@]2(C)C(=O)CC[C@@H]12	> 100	> 100	> 100	> 100	> 100	24	> 8	8	83	51	7.25	1.5	> 100	10.6	degraded [22]: 46%
CC(=O)[C@H]1CC[C@H]2[C@@H]3CC=C4C[C@@H](OC(=O)CCCc5ccc(N(CCCl)CCCl)c([N+](=O)[O-])c5)CC[C@]4(C)[C@H]3CC[C@]12C	> 100	> 100	> 100	68.3	> 100	24	> 8	4	83	37	19.3	2	> 100	32.6	degraded [22]: 48%
CC(C)(C)OC(=O)CCCc1ccc(N(CCCl)CCCl)cc1 [CHLORAMBUCIL TERTIARY BUTYL ESTER]	–	–	–	–	–	–	–	–	–	–	–	–	–	–	half-life [23]: 7 h; half-life [24]: 2 h
O=C(O)CCCc1ccc(N(CCCl)CCCl)cc1 [CHLORAMBUCIL]	8.92	1.36	7.13	4.5	2.58	–	3.8	> 100	–	–	0.65	–	2.19	0.79	half-life [25]: 1 h
O=C(O)CCCc1ccc(N(CCCl)CCCl)c([N+](=O)[O-])c1	15.6	5.3	13	23	9.46	–	3.7	38	–	–	1.16	–	9.53	3.75	–
C[C@]12CC[C@H](O)CC1=CC[C@@H]1[C@@H]2CC[C@]2(C)C(=O)CC[C@@H]12	–	–	–	–	–	–	–	–	–	–	–	–	–	–	Activity (WiDr [15]): inactive; Activity (MDA-MB-468 [16]): inactive; Activity (A-375 [17]): inactive; Activity (MDA-MB-468 [18]): inactive; Activity (OVCA3): inactive; Activity (Daoy [19]): inactive; Activity (NCI-H460 [20]): inactive; Activity (MCF7 [21]): inactive
CC(=O)[C@H]1CC[C@H]2[C@@H]3CC=C4C[C@@H](OC(=O)CCCc5ccc(N(CCCl)CCCl)cc5)CC[C@]4(C)[C@H]3CC[C@]12C	88.8	41.9	86.3	90	74.2	24	> 8	18	83	37	10.3	2	36.2	20.5	–
